Experimental data published in ChEMBL document CHEMBL1125259, “Lipophilic glycosyl phosphotriester derivatives of AZT: synthesis, NMR transmembrane transport study, and antiviral activity” (1991).
pEC50: −log10 of the molar value.

Assays:
[1] = molecular target: Human immunodeficiency virus type 1 reverse transcriptase (Human immunodeficiency virus 1) (UniProt Q72547); assay: Compound ability to inhibit the production of HIV reverse transcriptase (RT) in preinfected PBL (peripheral blood lymphocytes) at 21 days at a concentration 5 uM; type: functional
Outline: (§1)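 PBL were infected with HIV-1 for 1 h at 37 °C, washed twice, and resuspended in complete medium with 10% interleukin-2 and anti-human α-interferon (1000 units/mL). Cells were plated at 1×10^6 cells/well with or without compound. At each time point, 50 µL supernatant was taken for RT assay ([³H]dTTP incorporation, cpm).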

[2] = molecular target: Human immunodeficiency virus type 1 reverse transcriptase (Human immunodeficiency virus 1) (UniProt Q72547); assay: Compound ability to inhibit the production of HIV reverse transcriptase (RT) in preinfected PBL (peripheral blood lymphocytes) at 21 days at a concentration 1 uM; type: functional; outline: as §1
[3] = molecular target: Human immunodeficiency virus type 1 reverse transcriptase (Human immunodeficiency virus 1) (UniProt Q72547); assay: Compound ability to inhibit the production of HIV reverse transcriptase (RT) in culture supernatant of monocytic U937 on at 11 days at a concentration 0.2 uM; type: functional
Outline: (§2)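 HIV-1-infected monocytic U937 cultures were kept up to 14 days with compound. Supernatant RT activity was measured as for CEM-C113, as [³H] cpm/50 µL. % inhibition = 100 − 100 × (cpm of treated samples / cpm of control virus).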

[4] = molecular target: Human immunodeficiency virus type 1 reverse transcriptase (Human immunodeficiency virus 1) (UniProt Q72547); assay: Compound ability to inhibit the production of HIV reverse transcriptase (RT) in preinfected PBL (peripheral blood lymphocytes) at 14 days at a concentration 5 uM; type: functional; outline: as §1
[5] = molecular target: Human immunodeficiency virus type 1 reverse transcriptase (Human immunodeficiency virus 1) (UniProt Q72547); assay: Compounds were evaluated for anti-RT activity at 7 days of culture; type: functional
Outline: (§3)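 HIV-1 (12 500 CCID50) was preincubated with compound at 25 µM final for 60 min at 37 °C, pelleted by ultracentrifugation and resuspended. RT was measured at once with poly(rA)-oligo(dT) and ³H-dTTP (1 h, 37 °C, cpm). Treated virus was then put on CEM-C113 cells for 60 min and replaced with compound-free medium. Supernatant RT was read at days 7 and 9.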

CCRF-CEM = assay: Concentration that reduced by 50% the HIV induced CPE (cytopathic effect) on day 7.; type: functional; details: Homo sapiens, 168 h, read-out: ED50 (the source's name)
Outline: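 CEM-C113 cells (1×10^5 cells/mL) were infected with HIV-1 LAV-Bru or mock-infected, with compound dilutions in triplicate, for at least 7 days. Medium with or without drug was renewed every 3–4 days for longer runs. MTT absorbance was read at 540 nm. CD50 = 50% reduction of mock-infected absorbance; ED50 = dose giving 50% protection from CPE. Values are averages of at least two experiments.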

[6] = molecular target: Human immunodeficiency virus type 1 reverse transcriptase (Human immunodeficiency virus 1) (UniProt Q72547); assay: Percent inhibition measured as the production of HIV reverse transcriptase (RT) in culture supernatant of monocytic U937 on at 7 days at a concentration 1 uM; type: functional
Outline: (§4)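 U937 cells in RPMI 1640 with 5% heat-inactivated FCS, penicillin, streptomycin and polybrene (2 μg/mL), 37 °C, 5% CO2. Infected with HIV-1 LAV-Bru; compounds diluted in PBS. 50 μL supernatant aliquots were assayed for RT: 1 h, 37 °C, pH 7.8, Mg2+, poly(rA)-oligo(dT), [3H]dTTP, TCA-pyrophosphate stop, filter counting. % inhibition = 100 − 100 × (treated cpm / virus-control cpm).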

[7] = molecular target: Human immunodeficiency virus type 1 reverse transcriptase (Human immunodeficiency virus 1) (UniProt Q72547); assay: Percent inhibition evaluated for anti-RT activity at 7 days of culture; type: functional; design: concentration or dose not given beside the values; details: concentration not given here; outline: as §3
[8] = molecular target: Human immunodeficiency virus type 1 reverse transcriptase (Human immunodeficiency virus 1) (UniProt Q72547); assay: Compound ability to inhibit the production of HIV reverse transcriptase (RT) in culture supernatant of monocytic U937 on at 14 days at a concentration 0.2 uM; type: functional; outline: as §2
[9] = molecular target: Human immunodeficiency virus type 1 reverse transcriptase (Human immunodeficiency virus 1) (UniProt Q72547); assay: Percent inhibition evaluated for anti-RT activity at 0 days of culture; type: functional; design: concentration or dose not given beside the values; details: concentration not given here; outline: as §3
[10] = molecular target: Human immunodeficiency virus type 1 reverse transcriptase (Human immunodeficiency virus 1) (UniProt Q72547); assay: Compounds were evaluated for anti-RT activity by MTT dose and %protection was reported at 9 days of culture; type: functional
Outline: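 HIV-1 was preincubated with compound at 25 µM for 60 min at 37 °C, pelleted, and added to CEM-C113 cells (1×10^5 cells/mL) for 60 min at 37 °C. Medium was then replaced without compound. At days 7 and 9, viability was read by MTT assay on 100 µL of cell suspension.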

[11] = molecular target: Human immunodeficiency virus type 1 reverse transcriptase (Human immunodeficiency virus 1) (UniProt Q72547); assay: Compound ability to inhibit the production of HIV reverse transcriptase (RT) in culture supernatant of CEM-CL13 on at 7 days at a concentration 1 uM; type: functional
Outline: (§5)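 CEM-C113 cells in RPMI 1640 with 5% heat-inactivated FCS and polybrene (2 µg/mL) were plated at 1×10^5 cells/mL with compound in PBS, in triplicate, and infected with HIV-1 LAV-Bru. From day 7, every 3–4 days, fresh medium with or without drug was added and 50 µL supernatant was taken for RT microassay. The RT microassay used poly(rA)-oligo(dT) and (methyl-³H)dTTP for 1 h at 37 °C, with TCA precipitation, read as cpm/50 µL.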

[12] = molecular target: Human immunodeficiency virus type 1 reverse transcriptase (Human immunodeficiency virus 1) (UniProt Q72547); assay: Compounds were evaluated for anti-RT activity at 0 days of culture; type: functional; outline: as §3
[13] = molecular target: Human immunodeficiency virus type 1 reverse transcriptase (Human immunodeficiency virus 1) (UniProt Q72547); assay: Percent inhibition measured as the production of HIV reverse transcriptase (RT) in culture supernatant of monocytic U937 on at 7 days at a concentration 0.2 uM; type: functional; outline: as §4
[14] = molecular target: Human immunodeficiency virus type 1 reverse transcriptase (Human immunodeficiency virus 1) (UniProt Q72547); assay: Compound ability to inhibit the production of HIV reverse transcriptase (RT) in culture supernatant of CEM-CL13 on at 26 days at a concentration 0.2 uM; type: functional; outline: as §5
[15] = molecular target: Human immunodeficiency virus type 1 reverse transcriptase (Human immunodeficiency virus 1) (UniProt Q72547); assay: Compound ability to inhibit the production of HIV reverse transcriptase (RT) in culture supernatant of CEM-CL13 on at 7 days at a concentration 0.2 uM; type: functional; outline: as §5
[16] = molecular target: Human immunodeficiency virus type 1 reverse transcriptase (Human immunodeficiency virus 1) (UniProt Q72547); assay: Percent inhibition measured as the production of HIV reverse transcriptase (RT) in culture supernatant of monocytic U937 on at 11 days at a concentration 0.2 uM; type: functional; outline: as §2
[17] = molecular target: Human immunodeficiency virus type 1 reverse transcriptase (Human immunodeficiency virus 1) (UniProt Q72547); assay: Compound ability to inhibit the production of HIV reverse transcriptase (RT) in culture supernatant of monocytic U937 on at 7 days at a concentration 0.2 uM; type: functional
Outline: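 HIV-1 LAV-Bru-infected U937 cultures run in complete RPMI 1640 (5% FCS, polybrene 2 µg/mL) at 37 °C with compound in triplicate. Culture supernatant (50 µL) sampled from day 7 for RT microassay: poly(rA)-oligo(dT), (methyl-3H)dTTP, Mg2+, pH 7.8, 1 h at 37 °C, TCA precipitation onto filters. Read as cpm/50 µL; % inhibition = 100 − 100 × treated/virus-control cpm.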

[18] = molecular target: Human immunodeficiency virus type 1 reverse transcriptase (Human immunodeficiency virus 1) (UniProt Q72547); assay: Compound ability to inhibit the production of HIV reverse transcriptase (RT) in culture supernatant of monocytic U937 on at 14 days at a concentration 5 uM; type: functional; outline: as §2
[19] = molecular target: Human immunodeficiency virus type 1 reverse transcriptase (Human immunodeficiency virus 1) (UniProt Q72547); details: at 25 µM
[20] = molecular target: Human immunodeficiency virus type 1 reverse transcriptase (Human immunodeficiency virus 1) (UniProt Q72547); assay: Percent inhibition measured as the production of HIV reverse transcriptase (RT) in culture supernatant of monocytic U937 on at 11 days at a concentration 5 uM; type: functional; outline: as §4
[21] = molecular target: Human immunodeficiency virus type 1 reverse transcriptase (Human immunodeficiency virus 1) (UniProt Q72547); assay: Compound ability to inhibit the production of HIV reverse transcriptase (RT) in culture supernatant of monocytic U937 on at 7 days at a concentration 5 uM; type: functional; outline: as §2
[22] = molecular target: Human immunodeficiency virus type 1 reverse transcriptase (Human immunodeficiency virus 1) (UniProt Q72547); assay: Compound ability to inhibit the production of HIV reverse transcriptase (RT) in culture supernatant of CEM-CL13 on at 7 days at a concentration 5 uM; type: functional; outline: as §5

Compound | Activity (c.p.m. 50ul-1) [1] | Activity (c.p.m. 50ul-1) [2] | Activity (c.p.m. 50ul-1) [3] | Activity (c.p.m. 50ul-1) [4] | Activity (c.p.m. 50ul-1) [5] | pEC50 (CCRF-CEM) | inhibition [6] [%] | inhibition [7] [%] | Activity (c.p.m. 50ul-1) [8] | inhibition [9] [%] | Protection [10] [%] | Activity (c.p.m. 50ul-1) [11] | Activity (c.p.m. 50ul-1) [12] | inhibition [13] [%] | Activity (c.p.m. 50ul-1) [14] | Activity (c.p.m. 50ul-1) [15] | inhibition [16] [%] | Activity (c.p.m. 50ul-1) [17] | Activity (c.p.m. 50ul-1) [18] | inhibition [19] [%] | other results
CCCCCCCCCCCCCCCCOP(=O)(OC[C@H]1OC(O)[C@H](O)[C@@H](O)[C@@H]1O)OC[C@H]1OC(n2cc(C)c(=O)[nH]c2=O)C[C@@H]1N=[N+]=[N-] (stereo partly specified) | 150000 | 71100 | 178000 | 157000 | 8000 | 6.74 | 73 | 87 | 16000 | 9 | 52 | 2600 | 16000 | 0 | 64000 | 4500 | 0 | 237000 | – | – | –
Cc1cn([C@H]2C[C@H](N=[N+]=[N-])[C@@H](COP(=O)(O)OC[C@H]3OC(O)[C@H](O)[C@@H](O)[C@@H]3O)O2)c(=O)[nH]c1=O (stereo partly specified) | 373 | 16100 | – | 732 | 19000 | 6.70 | 36 | 70 | – | 0 | 13 | – | 32000 | – | 65000 | 1600 | – | – | 31400 | 0 | inhibition [20]: 0%; Activity (c.p.m. 50ul-1) [21]: 142000; Activity (c.p.m. 50ul-1) [22]: 1100
CCCCCCCCCCCCCCCCOP(=O)(OCCO[C@H]1O[C@H](CO)[C@@H](O)[C@H](O)[C@@H]1O)OCC1OC(n2cc(C)c(=O)[nH]c2=O)CC1N=[N+]=[N-] (stereo partly specified) | – | – | 131000 | – | 81000 | 6.74 | 0 | 0 | 30000 | 26 | 4 | 6000 | 13000 | 0 | 61000 | 3900 | 9 | 343000 | – | – | –
CCCCCCCCCCCCCCCCOP(=O)(OC[C@H]1OC(O)[C@@H](O)[C@@H](O)[C@@H]1O)OC[C@H]1OC(n2cc(C)c(=O)[nH]c2=O)C[C@@H]1N=[N+]=[N-] (stereo partly specified) | 22400 | – | 227000 | 58300 | 18000 | 6.85 | 51 | 71 | 27000 | 30 | 18 | 2000 | 17000 | 0 | 73000 | 4000 | 0 | 251000 | – | – | –
Cc1cn([C@H]2C[C@H](N=[N+]=[N-])[C@@H](COP(=O)(O)OCCO[C@H]3O[C@H](CO)[C@@H](O)[C@H](O)[C@@H]3O)O2)c(=O)[nH]c1=O | 3380 | 21300 | – | 471 | 47000 | 6.80 | 0 | 25 | – | 0 | 12 | – | 30000 | – | 70000 | 4400 | – | – | 23000 | 41 | inhibition [20]: 0%; Activity (c.p.m. 50ul-1) [21]: 200000; Activity (c.p.m. 50ul-1) [22]: 1670
Cc1cn([C@H]2C[C@H](N=[N+]=[N-])[C@@H](COP(=O)(O)OC[C@H]3OC(O)[C@@H](O)[C@@H](O)[C@@H]3O)O2)c(=O)[nH]c1=O (stereo partly specified) | 19500 | 33100 | – | 4130 | 24000 | 6.89 | 0 | 62 | – | 0 | 22 | – | 25000 | – | 85000 | 3400 | – | – | 24000 | 0 | inhibition [20]: 0%; Activity (c.p.m. 50ul-1) [21]: 133000; Activity (c.p.m. 50ul-1) [22]: 1500
